The subject of data set [1] is Molt-4 (blood). In words: Cytotoxicity, sulforhodamine B assay, Molt-4. Format: cell-based, human. The following applies: day 11. An outline of the steps: (§1)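 Cells were grown 1 week in glucose- or galactose-containing medium, then seeded in 96-well plates. iCell cardiomyocytes were seeded on gelatin-coated plates and grown 5 days. Test compounds in 1:1 ethanol:water were added at each media change on days 0, 3, 7 and 10 (four doses), at up to 250 μM. Final ethanol was 2.5% at 250 μM and 1% otherwise. Total protein was read by sulforhodamine B on day 11. CC50 was fitted from triplicates.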

The subject of data set [2] is SNB-78 (CNS). In words: Cytotoxicity, sulforhodamine B assay, SNB-78. Format: cell-based, human. The following applies: for CC50: day 11. An outline of the steps: as §1
The subject of data set [3] is COLO 205 (intestine). In words: Cytotoxicity, sulforhodamine B assay, COLO 205. The conditions noted are these: day 11. Format: cell-based, human. An outline of the steps: as §1
For orientation: The SRB assay estimates cell density from bound dye.

The test system of data set [4] is Caki-1 (kidney). The data set is described as follows: Cytotoxicity, sulforhodamine B assay, Caki-1. The conditions noted are these: day 11. Format: cell-based, human. An outline of the steps: as §1
Data set [5] deals with HepG2 (liver). In words: Cytotoxicity, sulforhodamine B assay, HepG2. The conditions noted are these: day 11, four doses. Format: cell-based, human. An outline of the steps:
as §1

Data set [6] is classed as in vivo, Sprague Dawley rats. The conditions noted are these: single 30 mg/kg sc; for amount excreted in bile: rat bile collected over 168 h; for amount excreted in urine: rat urine collected over 168 h. An outline of the steps:
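Rats (3 male, 3 female) received a single subcutaneous 30 mg/kg dose of test GalNAc–siRNA. Liver, kidney, heart, plasma, urine and bile were sampled, with urine and bile collected over 168 h. Samples were ACN/water-precipitated, dried and dephosphorylated with calf intestinal alkaline phosphatase (pH 8.0, 37°C, 1 h). 2′-F-nucleosides were quantified by LC-MS/MS against matrix standards ([…]). Values are group means.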

A short description of data set [7]: In vitro metabolism of 2′-F-monomers in human liver S9. Format: in vitro ADME. The following applies: 10 μM, human liver S9 1 mg/ml, 37°C, 1 h.
Data set [8] deals with SkMC (muscle). In words: Cytotoxicity, sulforhodamine B assay, SkMC. Format: cell-based, human. The following applies: SkMC, day 11. An outline of the steps: as §1
Data set [9] can be described thus: Cytotoxicity, sulforhodamine B assay, Molt-4. The conditions noted are these: human, Molt-4 cells (blood), day 11. Format: cell-based, human. An outline of the steps:
as §1

A short description of data set [10]: Cytotoxicity, sulforhodamine B assay, iCell cardiomyocytes. Format: cell-based. The following applies: human, iCell cardiomyocytes (heart). An outline of the steps:
as §1

Data set [11] in a line: Cytotoxicity, sulforhodamine B assay, SNB-78. Format: cell-based, human. The following applies: human, SNB-78 cells (CNS), day 11. An outline of the steps: as §1
Data set [12] in a line: Cytotoxicity, sulforhodamine B assay, COLO 205. Format: cell-based, human. The conditions noted are these: human, COLO 205 cells (intestine), day 11. An outline of the steps:
as §1

Data set [13] can be described thus: Cytotoxicity, sulforhodamine B assay, Caki-1. Format: cell-based, human. The following applies: human, Caki-1 cells (kidney), day 11. An outline of the steps: as §1
Data set [14] can be described thus: Cytotoxicity, sulforhodamine B assay, HepG2. The following applies: human, HepG2 cells (liver), day 11, four doses. Format: cell-based, human. An outline of the steps:
as §1

Data set [15] has as its system mitochondrial DNA (MT-CO1). In words: Mitochondrial DNA quantification by qPCR. Format: cell-based, human. The following applies: across all cell lines, at ≤4 μM, day 11. An outline of the steps:
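Cells were treated as in the 11-day, four-dose cytotoxicity protocol in glucose or galactose medium. DNA was then quantified by TaqMan qPCR, with nuclear DNA measured using a succinate dehydrogenase-specific probe.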
In general terms: Real-time PCR tracks product formation cycle by cycle.

The nature of data set [16]: Cytotoxicity, sulforhodamine B assay, SkMC. Format: cell-based, human. The following applies: human, SkMC cells (muscle), CC50, SkMC, day 11. An outline of the steps:
as §1

For data set [17], the system named is human cellular polymerases. The conditions noted are these: cited from earlier work.

pIC50: −log10 of the molar value. Where two headings read alike, the source gives them in different places. Marks after values point to notes of the source that are not given here.

Take `Nc1nc2c(ncn2[C@@H]2O[C@H](CO)[C@@H](O)[C@H]2F)c(=O)[nH]1` [2′-F-G, 2′-F-guanosine]: the CC50 (in general, the concentration at which the toxic effect on the cells reaches its halfway point) came out at 12 µM in data set [1] (Molt-4, Galactose media); 15 µM in data set [1] (Molt-4, Glucose media); 12 µM in [2] (SNB-78, Galactose media); 35 µM in data set [2] (SNB-78, Glucose media); 22 µM in data set [3] (COLO 205, Galactose media); 19 µM in data set [3] (COLO 205, Glucose media). The CC50 in data set [4] (Caki-1, Galactose media) was 30 µM; in data set [4] (Caki-1, Glucose media), 32 µM; in data set [5] (HepG2, Galactose media), 112 µM; in [5] (HepG2, Glucose media), 115 µM; in data set [8] (Galactose media), 110 µM; in data set [8] (Glucose media), 127 µM. Further, the “decrease of CC50 in galactose compared to glucose media” value in data set [2] (SNB-78) is recorded as 2–10 fold. Moreover, the “amount excreted in bile” value was <0.0004* μg in data set [6] (ALN-TTRSC02 (ESC)) and 0.042 µg in data set [6] (revusiran (STC)). Also, in [6] (rat bile over 168 h, ALN-TTRSC02 (ESC)), the “% dose excreted in bile” value is on record as <0.0003* % dose. Also, the Cmax – broadly, the peak of the concentration-time curve – in data set [6] (rat heart, ALN-TTRSC02 (ESC)) was less than 500 nM; in [6] (rat heart, revusiran (STC)), less than 500 nM; in data set [6] (rat kidney, ALN-TTRSC02 (ESC)) it was less than 500 nM; in [6] (rat kidney, revusiran (STC)), 2600 nM; in data set [6] (rat liver, monomer liberated from ALN-TTRSC02 (ESC)) it was 1700 nM; in data set [6] (rat liver, monomer liberated from revusiran (STC)), 10800 nM. Besides, the Cmax in [6] (rat plasma, ALN-TTRSC02 (ESC)) is less than 30 nM; in data set [6] (rat plasma, revusiran (STC)), less than 30 nM. Besides, the AUClast worked out at 150 µM·h in [6] (rat kidney, revusiran (STC)); 138 µM·h in data set [6] (rat liver, ALN-TTRSC02 (ESC)); 722 µM·h in [6] (rat liver, revusiran (STC)). The “t1/2 (elimination half-life)” value in data set [6] (rat kidney, revusiran (STC)) is recorded as 46.9 h. The tmax amounted to 16 h in [6] (rat kidney, revusiran (STC)); 48 h in data set [6] (rat liver, ALN-TTRSC02 (ESC)); 36 h in [6] (rat liver, revusiran (STC)). The “amount excreted in urine” value in data set [6] (ALN-TTRSC02 (ESC)) was <0.003* μg; in data set [6] (revusiran (STC)), 1.3 µg. Moreover, in [6] (rat urine over 168 h, ALN-TTRSC02 (ESC)), the “% dose excreted in urine” value was <0.002* % dose. The “metabolic fate of 2′-F-nucleoside” value in [7] is given as “stable”.

With `Nc1ccn([C@H]2CC[C@@H](CO)O2)c(=O)n1` [ddC, 2′,3′-Dideoxycytidine], the CC50 at 11 days is greater than 20 µM in data set [9] (CC50, Molt-4, Galactose media); 8.7 µM in [9] (CC50, Molt-4, Glucose media); greater than 250 µM in [10]; greater than 20 µM in [11] (CC50, SNB-78, Galactose media); greater than 20 µM in [11] (CC50, SNB-78, Glucose media); greater than 20 µM in data set [12] (CC50, COLO 205, Galactose media). Also, the 50% cytotoxic concentration (CC50) at 11 days in [12] (CC50, COLO 205, Glucose media) was greater than 20 µM; in data set [13] (CC50, Caki-1, Galactose media), greater than 20 µM; in [13] (CC50, Caki-1, Glucose media), greater than 20 µM; in data set [14] (CC50, HepG2, Galactose media), greater than 20 µM; in [14] (CC50, HepG2, Glucose media), greater than 20 µM; in [16] (Galactose media), greater than 20 µM. Further, the CC50 at 11 days in data set [16] (Glucose media) is greater than 20 µM. In data set [15], the “reduction in mitochondrial DNA synthesis” value is listed as 70–80%.

`C[C@@]1(F)[C@H](O)[C@@H](COP(=O)(O)OP(=O)(O)OP(=O)(O)O)O[C@H]1n1ccc(=O)[nH]c1=O` [triphosphate form of Sofosbuvir]: the pIC50 (as a rule, −log10 of the IC50, conventionally taken in molar units) in data set [17] was less than 3.70.

Source of the values: article PMC6468299 (Nucleic Acids Research, 2019).
